A selection: hits, their analogues and other compounds. The true share with any hit is near 4.1%.
hERG rescue: compounds protecting human hERG from proarrhythmic drug block; AID 1511; Q12809; 0.51% of 310,000 active; CHO-hERG, FluxOR thallium flux, dofetilide IC70 present; activation (rescue from dofetilide block), less the hit threshold, % at 10 µM;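 active = activation above the mean of controls blocked by dofetilide plus 5 SD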;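 note: thallium influx through hERG after potassium depolarization seen as dye fluorescence rise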
KCC2 mod: modulators of human KCC2 chloride dependent transport. Q9H2X9. B-score of Tl+ flux slope (higher = more flux/activation; lower = inhibition) at 10 µM. 2.2% of 190,000 active. KCC2 cells, thallium flux FluoZin-2 fluorescence. AID 1456;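 active = thallium flux slope and its plate-corrected score both differing from the plate sample mean at a set confidence after two filtering rounds, in either direction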;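 note: slope of fluorescence scaled to starting intensity during 10 to 20 s after thallium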
KCNQ1 act: human KCNQ1 channel potentiation or activation | CHO-K1 KCNQ1, thallium flux FluxOR fluorescence; stronger effect = higher value | 0.35% of 310,000 active | B-score at 10 µM | P51787;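 active = fluorescence ratio B-score, a plate-corrected score, at least three library SD, with initial intensity B-score within 5 SD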
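Medium – assay buffer, equal DMSO in all wells · Material – CHO-K1 cell line with stable KCNQ1 potassium channel expression · Signal – kinetic FluxOR thallium fluorescence, 10-s 1-Hz baseline, 110-s post-stimulus read · Compound – single concentration per compound, DMSO matched to controls · Schedule – 37 °C overnight plating, 90-min dark dye load, 20-min compound pretreatment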
KCNQ1 block: inhibitors of human KCNQ1 potassium channel | 1.3% of 310,000 active | AID 2642 | P51787 | CHO-K1 KCNQ1, FluxOR thallium flux fluorescence; stronger effect = higher value | B-score at 10 µM;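 active = compounds whose thallium flux B-score, printed positive for inhibition, exceeds three library SD while starting fluorescence stays within three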;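 note: channel opened by potassium depolarization with thallium stimulus after 20 min compound exposure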
KCNK9 inh: human KCNK9 channel inhibition; Q9NPC2; HEK293 KCNK9, FluxOR thallium flux fluorescence; stronger effect = lower value; B-score at 10 µM; 1.2% of 310,000 active; AID 488922;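 active = ratio B-score over 3 SD below the library mean, with starting fluorescence within 5 SD of its mean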;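 note: negative B-score means less thallium flux so channel inhibition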
KCNK3 block: human KCNK3 channel inhibition, primary screen. O14649. 0.84% of 340,000 active. CHO-KCNK3 thallium flux, FluxOR fluorescence; stronger effect = lower value. B-score at 10 µM;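 active = B-score under library mean minus 4 SD, starting fluorescence ratio at most library mean plus 5 SD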;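 note: more negative B-score means stronger inhibition of thallium flux through KCNK3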
KCC2 sec1: confirmation of human KCC2 transport modulators; 15% of 3,700 active; shares compounds with KCC2 mod; HEK293-KCC2, thallium flux, FluoZin2 fluorescence; stronger effect = higher value; normalised thallium flux (F/F0 slope) at 10 µM;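 active = thallium flux slope above the same plate's solvent-only control mean plus 3 SD; inconclusive = the two replicate wells disagree; inactive = no significant difference from solvent-only control wells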
KCC2 bumet counter: thallium flux despite bumetanide block in KCC2 cells, secondary assay 3. HEK293-KCC2 + bumetanide/ouabain, thallium flux FluoZin2; stronger effect = higher value. 49% of 3,700 active. normalized thallium flux at 10 µM. shares compounds with KCC2 mod;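 active = thallium entry rate above the same plate's blocked-transporter control wells by more than 3 SD; inconclusive = the two repeat wells disagree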;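 note: raw slope of fluorescence over initial fluorescence between 10 and 20 s after thallium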
KCC2 sec2: confirmation of human KCC2 transport modulators. HEK293-KCC2, thallium flux FluoZin2 fluorescence; actives lie on both sides; F/F0 rise rate, 10–20 s post-thallium. AID 1715. 23% of 3,700 active. normalized thallium flux at 10 µM. shares compounds with KCC2 mod;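 active = thallium flux slope more than 3 SD above or below the plate's solvent-only control mean, mostly below; inconclusive = the two repeat wells disagreed; inactive = no significant shift from solvent-only controls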
HEK293 Tl flux: counter-screen for KCC2 modulators: effect in parental HEK293 cells. thallium flux FluoZin2, ouabain; baseline-ratio fluorescence slope, 10–20 s after thallium. shares compounds with KCC2 mod. thallium flux rate (normalised fluorescence) at 10 µM. AID 1716. 46% of 3,700 active;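 active = thallium flux rate significantly above the same plate's solvent-only control wells, beyond their mean plus 3 SD; inconclusive = the two replicate wells gave conflicting results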
KCC2 ouabain: confirmation of human KCC2 modulators with ouabain | shares compounds with KCC2 mod | HEK293-KCC2, thallium flux FluoZin2 fluorescence; bidirectional: low = inhibitor, high = activator | raw Tl+ flux slope (below DMSO = inhibition, above = activation) at 10 µM | 48% of 3,700 active;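 active = thallium flux slope beyond 3 SD from same-plate DMSO control mean in most replicates, usually higher, sometimes lower; inconclusive = repeat tests gave conflicting results; inactive = no significant difference from controls in most replicates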;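 note: slope of initial-normalized fluorescence between seconds 10 and 20 after thallium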
HEK293 Tl flux2: acts in parental HEK cells, second KCC2 counter-screen. shares compounds with KCC2 mod. HEK293 parental, thallium flux FluoZin-2 fluorescence slope. thallium flux slope at 10 µM. 33% of 3,700 active;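 active = thallium flux slope above the same plate's solvent-control mean plus 3 SD in both duplicate wells; inconclusive = duplicate wells that disagreed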;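 note: run without ouabain in cells lacking the KCC2 cotransporter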
Hits are given with their value; – = inactive; ? = inconclusive; · = no result given.

SMILES | hERG rescue | KCC2 mod | KCNQ1 act | KCNQ1 block | KCNK9 inh | KCNK3 block | KCC2 sec1 | KCC2 bumet counter | KCC2 sec2 | HEK293 Tl flux | KCC2 ouabain | HEK293 Tl flux2
O=C(COC(=O)c1ccccc1[N+](=O)[O-])NC(=O)c1ccccc1 | – | · | – | – | – | – | · | · | · | · | · | ·
CCCCn1c(=S)[nH]c2ccc(N3CCOCC3)cc2c1=O | – | 12 | – | – | – | · | 0.0143 | 0.0308 | – | 0.03 | 0.0319 | 0.0163
C=CCn1c(/N=C/c2ccc(N(C)C)cc2)nc2ccccc21 | – | – | – | – | – | – | · | · | · | · | · | ·
CCSc1nnc2c(n1)OC(c1ccc(C(=O)O)cc1)N(C(C)=O)c1ccccc1-2 (stereo not given) | – | · | – | – | – | – | · | · | · | · | · | ·
O=C(Nc1ncc2c(n1)-c1ccccc1CC2)c1cccc(Cl)c1 | – | -4.4 | – | – | – | – | – | – | 0.0223 | – | 0.0135 | –
COc1cc(NS(=O)(=O)c2ccc(C)cc2)c2ncccc2c1 | – | 49.4 | – | – | – | – | 0.0277 | 0.0926 | – | ? | 0.0624 | ?
O=C(NNC(=O)c1cc(S(=O)(=O)N2CCOCC2)c(Cl)cc1Cl)c1ccccc1F | · | · | · | · | · | – | · | · | · | · | · | ·
O=C1NC(=O)C2(CCCCCCC2)N1 | · | · | · | · | · | – | · | · | · | · | · | ·
COC(=O)c1ccc(C)c(NC(=O)c2c(-c3ccccc3)noc2C)c1 | – | · | – | – | – | – | · | · | · | · | · | ·
Cc1cc(=O)[nH]c(SCC(=O)Nc2ccc(Br)cc2)c1C#N | – | -2.9 | – | – | – | – | – | – | 0.023 | 0.006 | 0.015 | ?
CS(=O)(=O)N(CC(=O)N1CCCC1)c1ccc2c(c1)OCCO2 | – | · | – | – | – | – | – | – | – | – | – | –
c1cc2c(cc1-c1csc(NNC3=NCCCCC3)n1)OCCO2 | – | 3.6 | – | – | – | · | – | – | – | – | – | –
COc1ccc(C(=O)NCC(c2ccco2)N2CCc3ccccc32)c(OC)c1 (stereo not given) | – | · | – | – | – | – | · | · | · | · | · | ·
O=C(O)CCCCn1c(SCC(=O)Nc2ccccc2C(F)(F)F)nc2ccsc2c1=O | – | – | – | – | – | – | · | · | · | · | · | ·
Fc1cccc2sc(Nc3nc4c(F)cccc4s3)nc12 | 13.1 | 18 | – | – | – | – | ? | 0.0355 | – | 0.0523 | 0.0339 | ?
O=C(Nc1cccc(S(=O)(=O)N2CCCCC2)c1)C1CCN(C(=O)c2ccc(Cl)cc2)CC1 | · | · | · | · | · | – | · | · | · | · | · | ·
CCn1c(SCC(=O)N(Cc2ccccc2)C2CCS(=O)(=O)C2)nc2ccccc2c1=O (stereo not given) | – | · | – | – | – | – | – | 0.012 | – | 0.011 | ? | 0.013
COn1c(=S)[nH]c2ccccc2c1=O | · | · | · | · | · | – | · | · | · | · | · | ·
COc1ccc(-c2noc(=O)n2CC(=O)N2CCC(Cc3ccccc3)CC2)cc1 | – | -4.73 | – | – | – | – | – | 0.00326 | 0.0226 | 0.00521 | 0.0131 | 0.00751
CNCc1c(OCc2ccc(F)cc2)ccc2ccccc12 | – | – | – | – | – | – | · | · | · | · | · | ·
CCN(CC(=O)NC1CCS(=O)(=O)C1)C(=O)c1ccc(OC)c([N+](=O)[O-])c1 (stereo not given) | · | · | · | · | · | – | · | · | · | · | · | ·
CC(C)OCCCNC(=O)c1cc2c(s1)CS(=O)(=O)C2 | – | · | – | – | – | – | – | – | – | – | – | –
COc1ccc(C2(C)NC(=O)N(CC(=O)c3cc(C)n(C4CC4)c3C)C2=O)cc1OC (stereo not given) | · | · | · | · | · | – | · | · | · | · | · | ·
CC1CCCCN1C(=O)c1ccc(C(=O)N2CCCCC2C)cc1 (stereo not given) | – | · | – | – | – | – | · | · | · | · | · | ·
O=C(Cn1c(-c2ccccc2)noc1=O)Nc1ccc(N2CCCCCC2)cc1 | – | · | – | – | – | – | – | – | – | – | 0.0163 | –
SMILES | hERG rescue | KCC2 mod | KCNQ1 act | KCNQ1 block | KCNK9 inh | KCNK3 block | KCC2 sec1 | KCC2 bumet counter | KCC2 sec2 | HEK293 Tl flux | KCC2 ouabain | HEK293 Tl flux2
COCCn1c(=NC(=O)CSC(C)=O)sc2cc(F)ccc21 | – | · | – | – | – | – | · | · | · | · | · | ·
Cc1c(NC2=C(Cl)C(=O)N(c3ccccc3)C2=O)c(=O)n(-c2ccccc2)n1C | – | -4.4 | – | – | – | – | ? | – | – | – | – | –
CCOC(=O)c1cnc(SC)nc1Sc1ccccc1 | – | · | – | – | – | – | – | – | – | – | – | –
O=C(O)c1ccc(C2CCCCC2)cn1 | – | 8.3 | – | – | – | – | – | 0.0089 | – | – | – | –
O=C(CSc1nnc(-c2cnccn2)n1Cc1ccco1)c1ccc2ccccc2c1 | – | · | – | – | – | – | – | – | ? | ? | 0.0129 | –
CCN(CC(=O)Nc1cc(Cl)ccc1C)C(=O)c1oc2ccc(OC)cc2c1C | – | · | – | – | – | – | · | · | · | · | · | ·
Cc1cccc(C)c1NC(=S)N=Nc1c(O)n(C)c2ccc(S(=O)(=O)N3CCOCC3)cc12 | – | 4.4 | – | – | – | – | – | 0.027 | – | 0.012 | – | 0.012
Cc1ccc(CNC(=O)c2cc3c(=O)n(C)c4ccccc4c3n2C)o1 | – | -4.3 | – | – | – | – | – | – | – | – | 0.022 | ?
O=C(Nc1cc(Sc2ccccn2)cc([N+](=O)[O-])c1)c1cccc(F)c1 | – | – | – | – | – | – | · | · | · | · | · | ·
O=C(COc1ccc(-n2ccnc2)cc1)Nc1cccc(Cl)c1 | – | – | – | – | – | – | · | · | · | · | · | ·
O=C(CSc1ncnc2c1oc1ccccc12)NC1CCCCC1 | – | -3.8 | – | – | – | – | – | – | ? | – | 0.02 | –
CCOc1ccc(NC(=S)NC(=O)c2c(Cl)cnn2CC)c([N+](=O)[O-])c1 | – | 19 | – | – | – | – | 0.018 | 0.056 | – | 0.029 | 0.044 | 0.014
Cc1ccc(-c2csc3nc(SCC(N)=O)n(Cc4ccccc4)c(=O)c23)cc1 | – | 6.7 | – | – | – | – | – | 0.021 | – | 0.028 | 0.026 | –

From PubChem
